# Where “and” joins values, the source holds several entries; their conditions need not be identical. Identical values can stand only once.
# Tested on: HEK-293T
# Assay: Multiplex assay against HEK293T
# Format: toxicity, cell-based
# Settings: human
# Method in brief: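 Tubulin, mitochondrial-mass and membrane-permeability phenotypes are per cents of healthy-nucleus cells. Cells were gated by CellPathfinder machine learning into Hoechst high-intensity objects or normal cells, normal cells into healthy, pyknosed or fragmented nuclei, and pyknosed cells into mitotic or apoptotic. Before that, live cells stained at seeding with Hoechst33342, BioTracker Green Microtubule Cytoskeleton Dye, MitoTracker Red and Annexin V Alexa Fluor 680 were imaged on a CQ1 microscope at 37°C and 5% CO2 after compound addition.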
# [1] = 12 h, 1 µM, compound concentration 1 uM
# [2] = 12 h, 10 µM, compound concentration 10 uM
# [3] = 24 h, 1 µM, compound concentration 1 uM
# [4] = 24 h, 10 µM, compound concentration 10 uM
# [5] = 48 h, 1 µM, compound concentration 1 uM
# [6] = 48 h, 10 µM, compound concentration 10 uM
smiles,measurement,setting,value
O=C(NCCO)c1cccc(-c2cc(Nc3ccc(OC(F)(F)F)cc3)ncn2)c1,Population Apoptotic (%),[1],27% and 40%
same,Population Fragmented Nuclei (%),[1],7% and 4%
same,Population Healthy Nuclei (%),[1],78% and 77%
same,Population Hoechst High Intensity Objects (%),[1],8% and 6%
same,Population Membrane Permeable-Phenotype (%),[1],0%
same,Population Mitochondria Different-Phenotype (%),[1],47% and 60%
same,Population Mitotic Cells (%),[1],72% and 59%
same,Population Normal (%),[1],91% and 93%
same,Population Pyknosed Nuclei (%),[1],13% and 17%
same,Population Tubulin-Different-Phenotype (%),[1],23% and 16%
same,Total Cell Count,[1],409 and 262
same,Population Apoptotic (%),[2],55% and 63%
same,Population Fragmented Nuclei (%),[2],6% and 5%
same,Population Healthy Nuclei (%),[2],76% and 73%
same,Population Hoechst High Intensity Objects (%),[2],10% and 12%
same,Population Membrane Permeable-Phenotype (%),[2],0%
same,Population Mitochondria Different-Phenotype (%),[2],69% and 74%
same,Population Mitotic Cells (%),[2],44% and 36%
same,Population Normal (%),[2],89% and 87%
same,Population Pyknosed Nuclei (%),[2],17% and 21%
same,Population Tubulin-Different-Phenotype (%),[2],49% and 26%
same,Total Cell Count,[2],374 and 325
same,Population Apoptotic (%),[3],26% and 41%
same,Population Fragmented Nuclei (%),[3],11% and 7%
same,Population Healthy Nuclei (%),[3],78% and 79%
same,Population Hoechst High Intensity Objects (%),[3],4% and 6%
same,Population Membrane Permeable-Phenotype (%),[3],0%
same,Population Mitochondria Different-Phenotype (%),[3],21% and 38%
same,Population Mitotic Cells (%),[3],73% and 58%
same,Population Normal (%),[3],95% and 93%
same,Population Pyknosed Nuclei (%),[3],10% and 13%
same,Population Tubulin-Different-Phenotype (%),[3],15% and 17%
same,Total Cell Count,[3],538 and 331
same,Population Apoptotic (%),[4],39% and 50%
same,Population Fragmented Nuclei (%),[4],5% and 6%
same,Population Healthy Nuclei (%),[4],80% and 77%
same,Population Hoechst High Intensity Objects (%),[4],7% and 14%
same,Population Membrane Permeable-Phenotype (%),[4],0%
same,Population Mitochondria Different-Phenotype (%),[4],61% and 56%
same,Population Mitotic Cells (%),[4],60% and 50%
same,Population Normal (%),[4],92% and 85%
same,Population Pyknosed Nuclei (%),[4],14% and 15%
same,Population Tubulin-Different-Phenotype (%),[4],38% and 22%
same,Total Cell Count,[4],447 and 354
same,Population Apoptotic (%),[5],17% and 37%
same,Population Fragmented Nuclei (%),[5],12% and 9%
same,Population Healthy Nuclei (%),[5],80% and 79%
same,Population Hoechst High Intensity Objects (%),[5],3% and 5%
same,Population Membrane Permeable-Phenotype (%),[5],2% and 0%
same,Population Mitochondria Different-Phenotype (%),[5],17% and 23%
same,Population Mitotic Cells (%),[5],82% and 62%
same,Population Normal (%),[5],96% and 94%
same,Population Pyknosed Nuclei (%),[5],7% and 10%
same,Population Tubulin-Different-Phenotype (%),[5],13% and 9%
same,Total Cell Count,[5],897 and 476
same,Population Apoptotic (%),[6],41% and 58%
same,Population Fragmented Nuclei (%),[6],10% and 16%
same,Population Healthy Nuclei (%),[6],79% and 72%
same,Population Hoechst High Intensity Objects (%),[6],8% and 17%
same,Population Membrane Permeable-Phenotype (%),[6],1% and 0%
same,Population Mitochondria Different-Phenotype (%),[6],36%
same,Population Mitotic Cells (%),[6],58% and 41%
same,Population Normal (%),[6],91% and 82%
same,Population Pyknosed Nuclei (%),[6],10% and 11%
same,Population Tubulin-Different-Phenotype (%),[6],18% and 13%
same,Total Cell Count,[6],595 and 504
CC[C@H]1OC(=O)[C@H](C)[C@@H](O[C@H]2C[C@@](C)(OC)[C@@H](O)[C@H](C)O2)[C@H](C)[C@@H](O[C@@H]2O[C@H](C)C[C@H](N(C)C)[C@H]2O)[C@@]2(C)CC(C)=C(O2)[C@H](C)[C@@H](O)[C@]1(C)O,Population Apoptotic (%),[1],35% and 45%
same,Population Fragmented Nuclei (%),[1],8% and 3%
same,Population Healthy Nuclei (%),[1],74% and 84%
same,Population Hoechst High Intensity Objects (%),[1],6% and 7%
same,Population Membrane Permeable-Phenotype (%),[1],0%
same,Population Mitochondria Different-Phenotype (%),[1],56% and 72%
same,Population Mitotic Cells (%),[1],64% and 54%
same,Population Normal (%),[1],93% and 92%
same,Population Pyknosed Nuclei (%),[1],17% and 11%
same,Population Tubulin-Different-Phenotype (%),[1],41% and 27%
same,Total Cell Count,[1],367 and 300
same,Population Apoptotic (%),[2],55% and 56%
same,Population Fragmented Nuclei (%),[2],8% and 11%
same,Population Healthy Nuclei (%),[2],71% and 72%
same,Population Hoechst High Intensity Objects (%),[2],13% and 10%
same,Population Membrane Permeable-Phenotype (%),[2],0%
same,Population Mitochondria Different-Phenotype (%),[2],87% and 91%
same,Population Mitotic Cells (%),[2],44% and 43%
same,Population Normal (%),[2],86% and 89%
same,Population Pyknosed Nuclei (%),[2],19% and 16%
same,Population Tubulin-Different-Phenotype (%),[2],76% and 77%
same,Total Cell Count,[2],383 and 217
same,Population Apoptotic (%),[3],20% and 35%
same,Population Fragmented Nuclei (%),[3],8%
same,Population Healthy Nuclei (%),[3],78%
same,Population Hoechst High Intensity Objects (%),[3],3% and 6%
same,Population Membrane Permeable-Phenotype (%),[3],0%
same,Population Mitochondria Different-Phenotype (%),[3],35% and 49%
same,Population Mitotic Cells (%),[3],79% and 64%
same,Population Normal (%),[3],96% and 93%
same,Population Pyknosed Nuclei (%),[3],13% and 12%
same,Population Tubulin-Different-Phenotype (%),[3],24% and 22%
same,Total Cell Count,[3],493 and 371
same,Population Apoptotic (%),[4],42% and 70%
same,Population Fragmented Nuclei (%),[4],9% and 10%
same,Population Healthy Nuclei (%),[4],75% and 71%
same,Population Hoechst High Intensity Objects (%),[4],11% and 10%
same,Population Membrane Permeable-Phenotype (%),[4],0%
same,Population Mitochondria Different-Phenotype (%),[4],74% and 87%
same,Population Mitotic Cells (%),[4],57% and 29%
same,Population Normal (%),[4],88% and 89%
same,Population Pyknosed Nuclei (%),[4],15% and 18%
same,Population Tubulin-Different-Phenotype (%),[4],75% and 80%
same,Total Cell Count,[4],499 and 254
same,Population Apoptotic (%),[5],30% and 21%
same,Population Fragmented Nuclei (%),[5],12%
same,Population Healthy Nuclei (%),[5],76% and 78%
same,Population Hoechst High Intensity Objects (%),[5],8% and 6%
same,Population Membrane Permeable-Phenotype (%),[5],0%
same,Population Mitochondria Different-Phenotype (%),[5],28% and 34%
same,Population Mitotic Cells (%),[5],69% and 78%
same,Population Normal (%),[5],91% and 93%
same,Population Pyknosed Nuclei (%),[5],11% and 9%
same,Population Tubulin-Different-Phenotype (%),[5],21% and 20%
same,Total Cell Count,[5],718 and 584
same,Population Apoptotic (%),[6],50% and 53%
same,Population Fragmented Nuclei (%),[6],12%
same,Population Healthy Nuclei (%),[6],74% and 75%
same,Population Hoechst High Intensity Objects (%),[6],10% and 12%
same,Population Membrane Permeable-Phenotype (%),[6],1% and 0%
same,Population Mitochondria Different-Phenotype (%),[6],61% and 84%
same,Population Mitotic Cells (%),[6],50% and 46%
same,Population Normal (%),[6],89% and 87%
same,Population Pyknosed Nuclei (%),[6],12% and 11%
same,Population Tubulin-Different-Phenotype (%),[6],56% and 73%
same,Total Cell Count,[6],671 and 300
CN(C)c1ccnc2sc3c(=O)n(N4CCCCCC4)cnc3c12,Population Apoptotic (%),[1],45% and 51%
same,Population Fragmented Nuclei (%),[1],9% and 5%
same,Population Healthy Nuclei (%),[1],76% and 82%
same,Population Hoechst High Intensity Objects (%),[1],4% and 8%
same,Population Membrane Permeable-Phenotype (%),[1],1% and 0%
same,Population Mitochondria Different-Phenotype (%),[1],50% and 67%
same,Population Mitotic Cells (%),[1],54% and 48%
same,Population Normal (%),[1],95% and 91%
same,Population Pyknosed Nuclei (%),[1],13% and 12%
same,Population Tubulin-Different-Phenotype (%),[1],43% and 25%
same,Total Cell Count,[1],360 and 335
same,Population Apoptotic (%),[2],36% and 59%
same,Population Fragmented Nuclei (%),[2],4% and 9%
same,Population Healthy Nuclei (%),[2],81% and 72%
same,Population Hoechst High Intensity Objects (%),[2],10% and 13%
same,Population Membrane Permeable-Phenotype (%),[2],0%
same,Population Mitochondria Different-Phenotype (%),[2],78% and 76%
same,Population Mitotic Cells (%),[2],63% and 40%
same,Population Normal (%),[2],89% and 86%
same,Population Pyknosed Nuclei (%),[2],14% and 17%
same,Population Tubulin-Different-Phenotype (%),[2],79% and 59%
same,Total Cell Count,[2],387 and 308
same,Population Apoptotic (%),[3],30% and 25%
same,Population Fragmented Nuclei (%),[3],10% and 7%
same,Population Healthy Nuclei (%),[3],76% and 84%
same,Population Hoechst High Intensity Objects (%),[3],4% and 5%
same,Population Membrane Permeable-Phenotype (%),[3],1% and 0%
same,Population Mitochondria Different-Phenotype (%),[3],27% and 51%
same,Population Mitotic Cells (%),[3],70% and 74%
same,Population Normal (%),[3],95% and 94%
same,Population Pyknosed Nuclei (%),[3],12% and 7%
same,Population Tubulin-Different-Phenotype (%),[3],24% and 22%
same,Total Cell Count,[3],510 and 470
same,Population Apoptotic (%),[4],42% and 66%
same,Population Fragmented Nuclei (%),[4],7% and 10%
same,Population Healthy Nuclei (%),[4],76% and 74%
same,Population Hoechst High Intensity Objects (%),[4],8% and 13%
same,Population Membrane Permeable-Phenotype (%),[4],0%
same,Population Mitochondria Different-Phenotype (%),[4],80% and 75%
same,Population Mitotic Cells (%),[4],57% and 33%
same,Population Normal (%),[4],91% and 86%
same,Population Pyknosed Nuclei (%),[4],16% and 15%
same,Population Tubulin-Different-Phenotype (%),[4],71% and 53%
same,Total Cell Count,[4],428 and 359
same,Population Apoptotic (%),[5],27% and 20%
same,Population Fragmented Nuclei (%),[5],13% and 11%
same,Population Healthy Nuclei (%),[5],78% and 82%
same,Population Hoechst High Intensity Objects (%),[5],2% and 3%
same,Population Membrane Permeable-Phenotype (%),[5],0% and 2%
same,Population Mitochondria Different-Phenotype (%),[5],23% and 31%
same,Population Mitotic Cells (%),[5],72% and 80%
same,Population Normal (%),[5],97% and 96%
same,Population Pyknosed Nuclei (%),[5],7% and 6%
same,Population Tubulin-Different-Phenotype (%),[5],14% and 15%
same,Total Cell Count,[5],721 and 663
same,Population Apoptotic (%),[6],70% and 57%
same,Population Fragmented Nuclei (%),[6],15% and 11%
same,Population Healthy Nuclei (%),[6],72% and 75%
same,Population Hoechst High Intensity Objects (%),[6],8% and 6%
same,Population Membrane Permeable-Phenotype (%),[6],0%
same,Population Mitochondria Different-Phenotype (%),[6],66% and 63%
same,Population Mitotic Cells (%),[6],29% and 42%
same,Population Normal (%),[6],91% and 93%
same,Population Pyknosed Nuclei (%),[6],12%
same,Population Tubulin-Different-Phenotype (%),[6],54% and 45%
same,Total Cell Count,[6],497 and 450

# From ChEMBL document CHEMBL5724801, “EUbOPEN Chemogenomics Library - Multiplex” (2024)
